≈ marks a conversion by molar mass, not a printed value. Calls of active or inactive are those of the source. The rule behind the calls is not given here.
Columns and labels:
[1] = target: Insulin-degrading enzyme (Homo sapiens) (UniProt P14735); experiment: (§1) Inhibition of human recombinant IDE-mediated amyloid beta (16 to 23) hydrolysis using ATTO 655-Cys-Lys-Leu-Val-Phe-Phe-Ala-Glu-Asp-Trp as substrate preincubated for 10 mins measured after 30 mins by spectrophotometer analysis
[2] = target: Insulin-degrading enzyme (Homo sapiens) (UniProt P14735); experiment: Reversible inhibition of human recombinant IDE-mediated amyloid beta (16 to 23) hydrolysis using ATTO 655-Cys-Lys-Leu-Val-Phe-Phe-Ala-Glu-Asp-Trp as substrate at 20 uM preincubated for 20 mins measured measured after 100 fold dilution by spectrophotometer analysis
[3] = target: Insulin-degrading enzyme (Homo sapiens) (UniProt P14735); experiment: Competitive inhibition of human recombinant IDE-mediated amyloid beta (16 to 23) hydrolysis using ATTO 655-Cys-Lys-Leu-Val-Phe-Phe-Ala-Glu-Asp-Trp as substrate
Method in brief: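 Human recombinant IDE (1.87 ng/μL) preincubated 10 min at 37 °C with compound in 50 mM Hepes, 100 mM NaCl, pH 7.4. Reaction started with quenched ATTO 655-labelled peptide substrate (5 μM final), 1% DMSO final. Fluorescence read after 30 min (ex 635, em 750 nm). 8-point dose-response curves, average of at least three independent measurements. EDTA reference (2 mM).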

Insulin-degrading enzyme = target: T1, Insulin-degrading enzyme (Homo sapiens, UniProt P14735); experiment: as §1
T1 sequence (P14735 whole entry): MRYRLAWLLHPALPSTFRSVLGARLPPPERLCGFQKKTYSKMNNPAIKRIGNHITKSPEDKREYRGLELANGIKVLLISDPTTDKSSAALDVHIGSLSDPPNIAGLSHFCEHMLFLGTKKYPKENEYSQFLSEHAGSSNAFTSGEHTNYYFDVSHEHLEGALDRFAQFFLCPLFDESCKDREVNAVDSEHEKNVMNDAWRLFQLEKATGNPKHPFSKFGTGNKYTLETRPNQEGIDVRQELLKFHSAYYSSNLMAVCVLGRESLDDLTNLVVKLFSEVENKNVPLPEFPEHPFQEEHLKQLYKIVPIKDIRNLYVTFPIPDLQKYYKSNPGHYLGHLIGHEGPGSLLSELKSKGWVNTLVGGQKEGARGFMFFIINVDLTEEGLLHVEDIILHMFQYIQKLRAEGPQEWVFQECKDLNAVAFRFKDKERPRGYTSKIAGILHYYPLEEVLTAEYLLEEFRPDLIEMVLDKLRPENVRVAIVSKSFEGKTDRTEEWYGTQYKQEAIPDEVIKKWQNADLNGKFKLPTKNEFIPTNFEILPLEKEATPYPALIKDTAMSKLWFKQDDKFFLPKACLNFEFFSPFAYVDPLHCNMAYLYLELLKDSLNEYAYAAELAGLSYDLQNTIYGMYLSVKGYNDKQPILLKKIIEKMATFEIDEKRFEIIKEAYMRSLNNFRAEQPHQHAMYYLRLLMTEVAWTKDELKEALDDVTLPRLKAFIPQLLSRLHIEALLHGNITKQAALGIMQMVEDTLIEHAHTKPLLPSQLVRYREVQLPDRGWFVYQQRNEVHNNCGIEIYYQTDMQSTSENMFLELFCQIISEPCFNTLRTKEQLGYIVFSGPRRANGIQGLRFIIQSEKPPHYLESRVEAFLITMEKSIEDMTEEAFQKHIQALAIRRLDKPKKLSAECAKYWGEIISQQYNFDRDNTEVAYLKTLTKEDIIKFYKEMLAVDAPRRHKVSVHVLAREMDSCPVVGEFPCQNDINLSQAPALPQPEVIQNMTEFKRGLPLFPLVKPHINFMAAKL

[4] = target: Insulin-degrading enzyme (Homo sapiens) (UniProt P14735); experiment: Inhibition of IDE in human SH-SY5Y cells expressing human APP751 with Swedish mutant/human […] assessed as increase of amyloid beta (1 to 42) level after 24 to 48 hrs by ELISA; type: cell-based
Method in brief: (§2)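 SH-SY5Y APPswe and APPwt lines kept in DMEM with 10% fetal calf serum, 2 mM L-glutamine, 5% CO2, 37 °C. Seeded at 1.94 10^5 cells/well and treated 24 h later with vehicle or drug at 0.1 or 10 μM (from 10 mM DMSO stock) for 24 h and 48 h. Medium cleared by centrifugation and assayed by ELISA. Aβ1-42 used 100 μL of medium undiluted; Aβ1-40 used 10 μL diluted 1:10. Duplicates in three independent experiments, normalized to untreated cells.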

[5] = target: T2, Insulin-degrading enzyme (Mus musculus) (UniProt Q9JHR7); experiment: Inhibition of IDE in mouse Min6 cells assessed as effect on 2.8 mM of glucose-induced insulin secretion at 10 uM after 24 hrs by ELISA; type: cell-based
T2 sequence (whole entry): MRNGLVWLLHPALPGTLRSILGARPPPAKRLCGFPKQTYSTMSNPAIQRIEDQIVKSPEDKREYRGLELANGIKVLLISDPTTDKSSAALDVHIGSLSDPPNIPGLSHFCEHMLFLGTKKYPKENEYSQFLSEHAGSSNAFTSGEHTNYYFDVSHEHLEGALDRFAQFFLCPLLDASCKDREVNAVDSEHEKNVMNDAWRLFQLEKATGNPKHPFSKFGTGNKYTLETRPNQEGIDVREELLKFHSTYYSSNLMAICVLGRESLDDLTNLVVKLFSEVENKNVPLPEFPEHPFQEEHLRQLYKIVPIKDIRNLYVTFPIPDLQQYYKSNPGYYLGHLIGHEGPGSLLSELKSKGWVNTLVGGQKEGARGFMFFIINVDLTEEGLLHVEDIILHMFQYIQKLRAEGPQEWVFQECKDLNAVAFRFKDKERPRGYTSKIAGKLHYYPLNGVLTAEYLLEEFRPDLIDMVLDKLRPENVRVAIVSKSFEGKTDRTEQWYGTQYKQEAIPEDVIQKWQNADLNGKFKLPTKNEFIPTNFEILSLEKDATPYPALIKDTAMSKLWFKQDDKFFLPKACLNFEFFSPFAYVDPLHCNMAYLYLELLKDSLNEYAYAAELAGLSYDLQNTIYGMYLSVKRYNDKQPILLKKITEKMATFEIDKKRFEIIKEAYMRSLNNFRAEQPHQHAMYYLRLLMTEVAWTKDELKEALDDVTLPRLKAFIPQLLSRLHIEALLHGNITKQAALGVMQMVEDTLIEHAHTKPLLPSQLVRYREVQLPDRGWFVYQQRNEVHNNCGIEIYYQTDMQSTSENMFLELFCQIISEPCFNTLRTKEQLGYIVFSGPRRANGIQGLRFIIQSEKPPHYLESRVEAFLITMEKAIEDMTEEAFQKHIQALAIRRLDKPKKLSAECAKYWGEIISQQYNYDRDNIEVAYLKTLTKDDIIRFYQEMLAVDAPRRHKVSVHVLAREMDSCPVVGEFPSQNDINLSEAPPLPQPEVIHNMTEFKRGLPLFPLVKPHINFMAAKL

[6] = target: T2, Insulin-degrading enzyme (Mus musculus); experiment: Inhibition of IDE in mouse Min6 cells assessed as effect on 11 mM of glucose-induced insulin secretion at 10 uM after 24 hrs by ELISA; type: cell-based
[7] = target: T2, Insulin-degrading enzyme (Mus musculus); experiment: Inhibition of IDE in mouse Min6 cells assessed as effect on 20 mM of glucose-induced insulin secretion at 10 uM after 24 hrs by ELISA; type: cell-based
[8] = target: Insulin-degrading enzyme (Homo sapiens) (UniProt P14735); experiment: Inhibition of IDE in immortalized human hepatocytes assessed as effect on insulin-induced PEPCK mRNA expression at 10 uM after 24 hrs by quantitative RT-PCR analysis; type: cell-based; set-up: scale not given: the % may be the effect or the level left; settings: Hepatocyte
[9] = target: Insulin-degrading enzyme (Homo sapiens) (UniProt P14735); experiment: Inhibition of human recombinant IDE-mediated insulin hydrolysis assessed as residual insulin level at 100 uM preincubated for 10 mins measured after 30 mins by spectrophotometer analysis
[10] = Solubility of the compound in PBS at pH 7.4; type: physicochemical
[11] = PBS-octanol partition coefficient, log D of the compound; type: physicochemical
[12] = Apparent permeability across human Caco2 cells at 10 uM after 1 hr by LC-MS/MS analysis; type: ADME, cell-based; settings: Caco-2
Plasma = experiment: Prodrug conversion in mouse plasma assessed as half life of BDM43079 formation at 10 uM by LC-MS/MS analysis; type: ADME, cell-free
[13] = Prodrug conversion in IHH cell culture medium assessed as half life of BDM43079 formation at 10 uM by LC-MS/MS analysis; type: ADME, cell-based; settings: human, hh
Method in brief: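 Conversion to the active acid followed in William's E medium with 10% fetal calf serum.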

[14] = target: Insulin-degrading enzyme (Homo sapiens) (UniProt P14735); experiment: Inhibition of IDE in human SH-SY5Y cells expressing human APP751 with Swedish mutant/human […] assessed as increase of amyloid beta (1 to 40) level after 24 to 48 hrs by ELISA; type: cell-based; method in brief: as §2
[15] = target: Insulin-degrading enzyme (Homo sapiens) (UniProt P14735); experiment: Inhibition of IDE in human SH-SY5Y cells expressing human APP751 with Swedish mutant/human […] assessed as effect on CTFs level after 24 to 48 hrs by Western blot
[16] = target: Insulin-degrading enzyme (Homo sapiens) (UniProt P14735); experiment: Inhibition of IDE in human SH-SY5Y cells expressing human APP751 with Swedish mutant/human […] assessed as effect on APP holoproteins level after 24 to 48 hrs by Western blot

Row | inhibition [1] | inhibition [2] | inhibition [3] | IC50 (Insulin-degrading enzyme) | inhibition [4] | Activity [5] | Activity [6] | Activity [7] | Activity [9] | solubility [10] | logD [11] | Papp at 1 h, 10 µM [12] | t1/2 (Plasma) | t1/2 [13] | inhibition [14] | inhibition [15] | inhibition [16] | SMILES | Activity [8]
1 | Dose-dependent effect | Active | Active | – | – | – | – | – | – | – | – | – | – | – | – | – | – | COC(=O)[C@H](Cc1c[nH]cn1)NC(=O)CN(CC(=O)O)Cc1ccccc1 | –
2 | – | – | – | 600 nM | – | – | – | – | – | – | – | – | – | – | – | – | – | COC(=O)[C@H](Cc1c[nH]cn1)NC(=O)CN(CCCc1ccccc1)CC(=O)O | –
3 | – | – | – | > 100000 nM | Dose-dependent effect | 21.2 µg/L | 78.8 µg/L | 132 µg/L | 50% | 74 µM (≈ 30.7 µg/mL) | 1.1 | 0.2 ×10⁻⁶ cm/s | 6 min | 11.3 h | Dose-dependent effect | inactive | inactive | CNC(=O)[C@H](Cc1c[nH]cn1)NC(=O)CN(CCCc1ccccc1)CC(=O)OC | 62%

From ChEMBL document CHEMBL3232818, “Imidazole-derived 2-[N-carbamoylmethyl-alkylamino]acetic acids, substrate-dependent modulators of insulin-degrading enzyme in amyloid-β hydrolysis” (Eur J Med Chem, 2014)
